Values after ≈ are worked out from the molar mass of the structure shown. Active and inactive are the calls of the source. No cut-off for these calls is given here.

For orientation: IC50 means the point on the concentration scale where inhibition reaches its midpoint.

In test [1] the test system is Radical scavenging activity. Description: Antioxidant activity against DPPH radical scavenging activity at 3.125 ug/ml. It counts as functional. The essentials:
(§1)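 Scavenging of DPPH radical: sample in methanol (3.125, 6.25, 12.5, 25.0 µg/mL final) mixed 1:1 with 0.15 mM DPPH in methanol; absorbance change at 517 nm followed for 1 min. Percent scavenged = 100 × (A0 − Ai)/A0, A0 being initial DPPH absorbance.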
On the technique in general: Loss of DPPH colour is used to gauge radical scavenging.

Test [2] relates to HL-60 (Homo sapiens). The experiment in a line: Induction of apoptosis in human HL-60 cells assessed as DNA fragmentation at 5 ug/ml after 24 hrs by agarose gel electrophoresis.
The subject of test [3] is Melanoma cell. The experiment in a line: Induction of apoptosis in human Melanoma cells assessed as accumulation at subG1 at 15 uM after 24 hrs by flow cytometry analysis. It counts as functional. To be noted: in the assay text read “15 ug/mL” for “15 uM”. The essentials: (§2)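 Melanoma cells (1 × 10^6 per 60 mm dish) preincubated 12 h, then exposed to 15 µg/mL compound or DMSO for 0, 3, 6, 12 or 24 h. Cells fixed in ice-cold ethanol at −20 °C overnight, treated with Triton X-100/RNase A 30 min at 37 °C, stained with propidium iodide. Sub-G1 (lower DNA content) fraction measured by flow cytometry.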

In test [4] the test system is Melanoma cell. Description: Induction of apoptosis in human Melanoma cells assessed as accumulation at subG1 at 15 uM after 12 hrs by flow cytometry analysis. It counts as functional. To be noted: in the assay text read “15 ug/mL” for “15 uM”. The essentials:
as §2
For orientation: Flow cytometry measures light scatter and fluorescence of single cells or particles in a stream.

Test [5] concerns Melanoma cell. Description: Cytotoxicity against human Melanoma cells after 24 hrs by trypan blue exclusion assay. The test is classed as functional, cell-based. The essentials: (§3)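 Human melanoma and C6 glioma cells grown in DMEM with 10% FBS and 1% penicillin/streptomycin, 37 °C, 5% CO2. Seeded at 1 × 10^5 cells/well and exposed to various compound concentrations for 24 h. Cells counted; viability by trypan blue exclusion.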

Test [6] deals with C6. Description: Cytotoxicity against rat C6 cells at >15 ug/m after 24 hrs by trypan blue exclusion assay. It counts as functional, cell-based. The essentials:
as §3

The subject of test [7] is HL-60. The experiment in a line: Cytotoxicity against human HL60 cells at >15 ug/ml after 24 hrs by trypan blue exclusion assay. It counts as functional, cell-based. The essentials:
(§4)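 HL-60 cells grown in RPMI 1640 with 10% FBS and 1% penicillin/streptomycin, 37 °C, 5% CO2. Seeded at 1 × 10^5 cells/well and exposed to various compound concentrations for 24 h. Cells counted; viability by trypan blue exclusion.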

Test [8] deals with HL-60. The experiment in a line: Cytotoxicity against human HL60 cells after 24 hrs by trypan blue exclusion assay. The test is classed as functional, cell-based. The following applies: HL-60, 24 h. The essentials: as §4
Test [9] concerns Radical scavenging activity. Description: Antioxidant activity against DPPH radical scavenging activity at 12.5 ug/ml. It counts as functional. The essentials: as §1
In test [10] the test system is Radical scavenging activity. Description: Antioxidant activity against DPPH radical scavenging activity at 6.25 ug/ml. It counts as functional. Put shortly:
as §1

In test [11] the test system is Radical scavenging activity. The experiment in a line: Antioxidant activity against DPPH radical scavenging activity at 25 ug/ml. It counts as functional. The essentials: as §1
The subject of test [12] is Radical scavenging activity. Description: Antioxidant activity against DPPH radical scavenging activity. It counts as functional. Put shortly:
as §1

Test [13] relates to Melanoma cell. Description: Induction of apoptosis in human Melanoma cells assessed as accumulation at subG1 at 15 ug/mL after 6 hrs by flow cytometry analysis.
For test [14], the system named is Melanoma cell. Description: Induction of apoptosis in human Melanoma cells assessed as accumulation at subG1 at 15 ug/mL after 3 hrs by flow cytometry analysis.
Test [15] deals with C6. The experiment in a line: Cytotoxicity against rat C6 cells after 24 hrs by trypan blue exclusion assay. It counts as functional, cell-based. The following applies: C6, 24 h. The essentials: as §3

Consider `C/C(=C/Cc1c([C@@H]2CC(=O)c3c(O)cc(O)cc3O2)ccc(O)c1O)CCCC(C)(C)O` [PROPOLIN A], for which the Activity was 36% in test [1]; 40.95% in test [3]; 23.93% in test [4]; 92.1% in test [9]; 72.2% in test [10]; 99.5% in [11]. Besides, the values for the Activity in test [13] and in [14] were 15.22% and 15.01%, respectively. The outcome in [2], in test [6] and in test [7] was Active. Further, the concentration for half-maximal inhibition (IC50) is 6 µg/mL (≈ 13.6 µM) in test [5], 7.5 µg/mL (≈ 16.9 µM) in test [8], 5 µg/mL (≈ 11.3 µM) in [12] and 3.5 µg/mL (≈ 7.91 µM) in [15].
Turning to `O=C(/C=C/c1ccc(O)c(O)c1)OCCc1ccccc1`, the Activity in test [1] turned out to be 39.1%; in test [9], 98.5%; in [10], 85.5%; in test [11], 99.8%.
As to `C/C(=C\Cc1cc([C@@H]2CC(=O)c3c(O)cc(O)cc3O2)cc(O)c1O)CCCC(C)(C)O` [PROPOLIN B], the Activity in [1] amounted to 18.3%; in test [9] it was 85.7%; in [10], 36.7%; in test [11] it was 94.7%. In addition, the half-inhibitory concentration (IC50) in test [5] was 7.5 µg/mL (≈ 16.9 µM); in test [8] it was 7.5 µg/mL (≈ 16.9 µM); in test [12] it was 9 µg/mL (≈ 20.3 µM); in test [15] it was 4 µg/mL (≈ 9.04 µM).

The values are drawn from ChEMBL document CHEMBL1159358, “Cytotoxic prenylflavanones from Taiwanese propolis” (J Nat Prod, 2003).
